Experimental data published in ChEMBL document CHEMBL4610030, “Identification of human lactate dehydrogenase A inhibitors with anti-osteosarcoma activity through cell-based phenotypic screening” (Bioorg Med Chem Lett, 2020).
The source made the active and inactive calls. No cut-off for these calls is given here.

What was measured:
[1] = target: T1, L-lactate dehydrogenase A chain (Homo sapiens, UniProt P00338); test: Inhibition of human LDHA at 5 uM using NADH and pyruvate by microplate reader based assay relative to control
Procedure, shortened: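 Recombinant-free description: hLDHA was incubated with pyruvate and NADH plus compound at 5 µM. NADH consumption was followed as the decrease in absorbance at 340 nm on a microplate reader and expressed as inhibitory rate.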

[2] = target: T1, L-lactate dehydrogenase A chain; test: Inhibition of human LDHA using NADH and pyruvate by microplate reader based assay
Procedure, shortened: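 hLDHA activity was measured with pyruvate and NADH across full dose-response to give EC50. The read-out was the decline in absorbance at 340 nm on a microplate reader.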

[3] = target: T1, L-lactate dehydrogenase A chain; test: Binding affinity at human LDHA assessed as dissociation constant by isothermal titration calorimetry
Procedure, shortened: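 Compounds were titrated into hLDHA by isothermal titration calorimetry to obtain Kd.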

MG-63 [4] = test: Antiproliferative activity against human MG63 cells assessed as reduction in cell viability at 5 uM incubated by IncuCyte zoom live cell analysis; format: functional, cell-based; conditions: TDE = time-dependent effect
Procedure, shortened: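 MG-63 cells were exposed to 5 µM and imaged over time by IncuCyte Zoom live-cell analysis to follow growth.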

MG-63 [5] = test: Antiproliferative activity against human MG63 cells assessed as reduction in cell viability incubated for 24 to 72 hrs by IncuCyte zoom live cell analysis; format: functional, cell-based
HOS = test: Antiproliferative activity against human HOS cells assessed as reduction in cell viability incubated for 24 to 72 hrs by IncuCyte zoom live cell analysis; format: functional, cell-based
SAOS-2 = test: Antiproliferative activity against human Saos2 cells assessed as reduction in cell viability incubated for 24 to 72 hrs by IncuCyte zoom live cell analysis; format: functional, cell-based
U2OS = test: Antiproliferative activity against human U2OS cells assessed as reduction in cell viability incubated for 24 to 72 hrs by IncuCyte zoom live cell analysis; format: functional, cell-based
MG-63 [6] = test: Induction of apoptosis in human MG63 cells assessed as viable cells at 5 uM measured after 12 hrs by annexin V-propidium iodide staining-based flow cytometry (reference value: 98.11 %); format: functional; conditions: MG-63, 12 h, read-out: Activity
Procedure, shortened: (§1)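 MG-63 cells were treated at 5 µM for 12, 18 or 24 h, or at 2, 5 or 10 µM for 24 h. Cells were then stained with annexin V-FITC/PI and analysed by flow cytometry for apoptotic populations.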

MG-63 [7] = test: Induction of apoptosis in human MG63 cells assessed as early apoptotic cells at 5 uM measured after 12 hrs by annexin V-propidium iodide staining-based flow cytometry (reference value: 0.14 %); format: functional; procedure, shortened: as §1
MG-63 [8] = test: Induction of apoptosis in human MG63 cells assessed as late apoptotic cells at 5 uM measured after 12 hrs by annexin V-propidium iodide staining-based flow cytometry (reference value: 0.91 %); format: functional; procedure, shortened: as §1
MG-63 [9] = test: Induction of apoptosis in human MG63 cells assessed as necrotic cells at 5 uM measured after 12 hrs by annexin V-propidium iodide staining-based flow cytometry (reference value: 0.84 %); format: functional; procedure, shortened: as §1
MG-63 [10] = test: Induction of apoptosis in human MG63 cells assessed as viable cells at 5 uM measured after 18 hrs by annexin V-propidium iodide staining-based flow cytometry (reference value: 98.11 %); format: functional; conditions: MG-63, 18 h, read-out: Activity; procedure, shortened: as §1
MG-63 [11] = test: Induction of apoptosis in human MG63 cells assessed as early apoptotic cells at 5 uM measured after 18 hrs by annexin V-propidium iodide staining-based flow cytometry (reference value: 0.14 %); format: functional; procedure, shortened: as §1
MG-63 [12] = test: Induction of apoptosis in human MG63 cells assessed as late apoptotic cells at 5 uM measured after 18 hrs by annexin V-propidium iodide staining-based flow cytometry (reference value: 0.91 %); format: functional; procedure, shortened: as §1
MG-63 [13] = test: Induction of apoptosis in human MG63 cells assessed as necrotic cells at 5 uM measured after 18 hrs by annexin V-propidium iodide staining-based flow cytometry (reference value: 0.84 %); format: functional; procedure, shortened: as §1
MG-63 [14] = test: Induction of apoptosis in human MG63 cells assessed as viable cells at 5 uM measured after 24 hrs by annexin V-propidium iodide staining-based flow cytometry (reference value: 96.30 to 98.11 %); format: functional; conditions: MG-63, 24 h, read-out: Activity; procedure, shortened: as §1
MG-63 [15] = test: Induction of apoptosis in human MG63 cells assessed as early apoptotic cells at 5 uM measured after 24 hrs by annexin V-propidium iodide staining-based flow cytometry (reference value: 0.14 to 0.16 %); format: functional; procedure, shortened: as §1
MG-63 [16] = test: Induction of apoptosis in human MG63 cells assessed as late apoptotic cells at 5 uM measured after 24 hrs by annexin V-propidium iodide staining-based flow cytometry (reference value: 0.91 to 1.44 %); format: functional; procedure, shortened: as §1
MG-63 [17] = test: Induction of apoptosis in human MG63 cells assessed as necrotic cells at 5 uM measured after 24 hrs by annexin V-propidium iodide staining-based flow cytometry (reference value: 0.84 to 2.10 %); format: functional; procedure, shortened: as §1
MG-63 [18] = test: Induction of apoptosis in human MG63 cells assessed as viable cells at 2 uM measured after 24 hrs by annexin V-propidium iodide staining-based flow cytometry (reference value: 96.30 %); format: functional; conditions: MG-63, 24 h, read-out: Activity; procedure, shortened: as §1
MG-63 [19] = test: Induction of apoptosis in human MG63 cells assessed as early apoptotic cells at 2 uM measured after 24 hrs by annexin V-propidium iodide staining-based flow cytometry (reference value: 0.16 %); format: functional; procedure, shortened: as §1
MG-63 [20] = test: Induction of apoptosis in human MG63 cells assessed as late apoptotic cells at 2 uM measured after 24 hrs by annexin V-propidium iodide staining-based flow cytometry (reference value: 1.44 %); format: functional; procedure, shortened: as §1
MG-63 [21] = test: Induction of apoptosis in human MG63 cells assessed as necrotic cells at 2 uM measured after 24 hrs by annexin V-propidium iodide staining-based flow cytometry (reference value: 2.10 %); format: functional; procedure, shortened: as §1
MG-63 [22] = test: Induction of apoptosis in human MG63 cells assessed as viable cells at 10 uM measured after 24 hrs by annexin V-propidium iodide staining-based flow cytometry (reference value: 96.30 %); format: functional; conditions: MG-63, 24 h, read-out: Activity; procedure, shortened: as §1
MG-63 [23] = test: Induction of apoptosis in human MG63 cells assessed as early apoptotic cells at 10 uM measured after 24 hrs by annexin V-propidium iodide staining-based flow cytometry (reference value: 0.16 %); format: functional; procedure, shortened: as §1
MG-63 [24] = test: Induction of apoptosis in human MG63 cells assessed as late apoptotic cells at 10 uM measured after 24 hrs by annexin V-propidium iodide staining-based flow cytometry (reference value: 1.44 %); format: functional; procedure, shortened: as §1
MG-63 [25] = test: Induction of apoptosis in human MG63 cells assessed as necrotic cells at 10 uM measured after 24 hrs by annexin V-propidium iodide staining-based flow cytometry (reference value: 2.10 %); format: functional; procedure, shortened: as §1
MG-63 [26] = test: Induction of apoptosis in human MG63 cells measured after 24 hrs by annexin V-propidium iodide staining-based flow cytometry; format: functional, cell-based; procedure, shortened: as §1
[27] = target: T1, L-lactate dehydrogenase A chain; test: Inhibition of LDHA in human MG63 cells assessed as reduction in lactate formation at 2 to 10 uM incubated for 4 hrs; format: cell-based; conditions: MG-63
Procedure, shortened: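 MG-63 cells were treated at 2, 5 and 10 µM for 4 h. Lactate was then measured in the culture medium and compared with untreated control, with P < 0.05.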

[28] = target: T1, L-lactate dehydrogenase A chain; test: Inhibition of LDHA in human MG63 cells assessed as reduction in extracellular acidification rate at 2 to 10 uM incubated for 4 hrs by seahorse XFe96 analyser based assay; format: cell-based; conditions: MG-63
[29] = target: T1, L-lactate dehydrogenase A chain; test: Inhibition of LDHA in human MG63 cells assessed as reduction in proton production rate at 2 to 10 uM incubated for 4 hrs by seahorse XFe96 analyser based assay; format: cell-based; conditions: MG-63
[30] = target: T1, L-lactate dehydrogenase A chain; test: Inhibition of LDHA in human MG63 cells assessed as increase in oxygen consumption rate incubated for 4 hrs by seahorse XFe96 analyser based assay; format: cell-based; conditions: MG-63

Molecule Cc1c(C(=O)Nc2ccccc2)[n+]([O-])cn1-c1ccc2[nH]c(CC(C)C)nc2c1 has an inhibition [1] of 91.2%, an EC50 [2] of 0.67 µM and a Kd [3] of 2.41 µM. For the same molecule, the Activity (MG-63 [4]) was “Tde”, the IC50 (MG-63 [5]) was 2.93 µM and the IC50 (HOS) was 4.6 µM. The IC50 (SAOS-2) was 5.1 µM, the IC50 (U2OS) was 3.7 µM and the viability at 5 µM (MG-63 [6]) was 92.3%. It also gave an Activity (MG-63 [7]) of 0.34%, an Activity (MG-63 [8]) of 5.08% and an Activity (MG-63 [9]) of 2.3%. For the same molecule, the viability at 5 µM (MG-63 [10]) was 83.8%, the Activity (MG-63 [11]) was 1.32% and the Activity (MG-63 [12]) was 10.37%. The Activity (MG-63 [13]) was 4.56%, the viability at 5 µM (MG-63 [14]) was 66.6 to 78.3% and the Activity (MG-63 [15]) was 1.1 - 3.47%. For the same molecule, the Activity (MG-63 [16]) was 12.28 - 19.86%, the Activity (MG-63 [17]) was 8.3 - 10.1% and the viability at 2 µM (MG-63 [18]) was 94.8%. It also gave an Activity (MG-63 [19]) of 0.4%, an Activity (MG-63 [20]) of 3.21% and an Activity (MG-63 [21]) of 1.54%. It also gave a viability at 10 µM (MG-63 [22]) of 66.2%, an Activity (MG-63 [23]) of 3.55% and an Activity (MG-63 [24]) of 20.03%. The Activity (MG-63 [25]) was 10.19%, the Activity (MG-63 [26]) was “Dose-dependent effect” and the inhibition [27] was “Active”. The inhibition [28] was “Active”, the inhibition [29] was “Active” and the inhibition [30] was “Dose-dependent effect”.
Work on COc1ccc(-n2c[n+]([O-])c(C(=O)Nc3ccccc3)c2C)cc1N1CCCCS1(=O)=O yielded an inhibition [1] of over 50%, an EC50 [2] of 3.03 µM and a Kd [3] of 6.41 µM. For the same molecule, the IC50 (MG-63 [5]) was 6.47 µM, the IC50 (HOS) was 10.2 µM and the IC50 (SAOS-2) was 7.5 µM. It also gave an IC50 (U2OS) of 14.9 µM.
Work on Cc1c(C(=O)Nc2ccccc2)[n+]([O-])cn1-c1ccc2occc(=O)c2c1 yielded an inhibition [1] of over 50%, an EC50 [2] of 3.26 µM and a Kd [3] of 9.85 µM. The IC50 (MG-63 [5]) was 6.1 µM, the IC50 (HOS) was 12.5 µM and the IC50 (SAOS-2) was 13.6 µM. It also gave an IC50 (U2OS) of 9.5 µM.
